Source: PubChem (several laboratories)
Measles CPE – compounds protecting cells from measles virus cytopathic effect, primary screen, measles RdRp inhibitor project, single point, MLSMR library, absorbance; actives 1.5% (n = 140,000); Measles virus-infected cells, CPE protection; protection (pct of control), % at 4 µM; in the data active means protection mostly above about 24%, no sharp cut-off; inactive means mostly below about 26%
hDAT+cocaine – changed hDAT dopamine uptake under cocaine IC80, either direction, primary screen, cocaine antagonist project, cell-based, LLC-PK1 hDAT, [14C]-dopamine uptake, MLSMR | Sodium-dependent dopamine transporter (Homo sapiens), Q01959 | LLC-PK1 hDAT cells, [14C]-dopamine uptake with cocaine IC80; actives deviate in either direction | B-score at 10 µM | actives 1.3% (n = 110,000) | AID 449768, 2010;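 active means Z score or B-score, a plate-position-corrected score, falls beyond the plate's 99.7% confidence bounds, in either direction; inactive means both scores lie inside the 99.7% bounds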;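 further: scored against the spread of the other compound wells on the same plate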
Target sequence (Q01959 whole entry, looked up): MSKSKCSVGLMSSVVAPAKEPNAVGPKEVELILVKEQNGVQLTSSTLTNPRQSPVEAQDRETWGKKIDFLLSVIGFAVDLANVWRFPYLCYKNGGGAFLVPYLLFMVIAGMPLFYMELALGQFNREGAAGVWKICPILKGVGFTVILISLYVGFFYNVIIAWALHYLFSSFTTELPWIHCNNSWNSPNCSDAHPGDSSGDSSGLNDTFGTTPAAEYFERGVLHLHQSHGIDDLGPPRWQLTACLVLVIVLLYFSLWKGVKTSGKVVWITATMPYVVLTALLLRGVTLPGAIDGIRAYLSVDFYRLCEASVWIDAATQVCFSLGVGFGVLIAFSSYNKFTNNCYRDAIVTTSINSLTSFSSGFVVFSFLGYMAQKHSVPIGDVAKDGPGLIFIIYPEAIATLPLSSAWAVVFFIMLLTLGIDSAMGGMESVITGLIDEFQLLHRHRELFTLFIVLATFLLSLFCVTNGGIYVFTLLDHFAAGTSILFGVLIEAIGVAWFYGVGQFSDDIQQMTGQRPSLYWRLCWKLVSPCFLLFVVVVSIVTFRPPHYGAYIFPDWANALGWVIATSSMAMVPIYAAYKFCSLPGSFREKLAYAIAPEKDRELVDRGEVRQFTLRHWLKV
Yeast lifespan up – compounds extending yeast replicative lifespan, primary screen, S. cerevisiae, OD615. S. cerevisiae growth with nicotinamide; deaD strain in restrictive glucose medium. inhibition of the nicotinamide effect, % at 10 µM. actives 0.68% (n = 130,000). AID 775, 2007;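 active means inhibition above a set limit, placed 3 SD over the median of all compounds, cut at about 26% in these data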;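 further: 0% = nicotinamide-treated wells and 100% = cells grown without nicotinamide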
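Material: Modified budding yeast, DeaD strain | Medium: Restrictive glucose medium | Probe or stimulus: 1.5 mM nicotinamide | Dosing: Single dose 10 µM compound, 0.25% DMSO | Times: 48 h at 30 °C | Technique: OD615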
BB579 growth dn – growth inhibitors of yeast BB579 in restrictive medium, primary screen, yeast lifespan-shortening project, S. cerevisiae; AID 804, 2007; OD615, 48 h; inhibition, % at 10 µM; actives 0.51% (n = 140,000);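 active means inhibition above a set limit, 3 SD over the mean compound inhibition, cut at about 44% in these data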
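Test system: S. cerevisiae DeaD strain BB579 yeast; Medium: restrictive CSMM-D medium; Compound: one dose, 10 µM compound with 0.25% DMSO; Incubation: 4 h cell preincubation, 48 h compound exposure, 30 °C humidified; Signal: OD at 615 nm; Benchmarks: amphotericin B at 10 µg/mL as positive control.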
RAM inhibit – inhibitors of the yeast RAM network, primary screen, dse1pr::URA3 reporter, 5-FOA selection | inhibition, % at 50 µM | actives 1.8% (n = 190,000) | S. cerevisiae dse1pr::URA3 reporter, 5-FOA growth OD615, 2 d; analog-sensitive cbk1-as2 kinase mutant strain | AID 868, 2007;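 active means inhibition above a set limit, 3 SD over mean compound inhibition, cut at about 8.4% in these data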;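 further: 0% = DMSO-only wells with no growth and 100% = 10 µM 1-NA-PP1 full growth; inhibition rescues growth on 5-FOA so higher OD means more RAM inhibition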
WT yeast gro inh – growth inhibition of WT strain, primary screen, mitochondrial fusion inhibitor project, WT and mutant strains, chemical genetic. mitochondrial fusion phenotypic screen. inhibition, % at 10 µM. actives 2.1% (n = 190,000); in the data active means inhibition above about 58%; tested in S. cerevisiae
Active calls of the source: *; nt = not tested or not shown. Shown are actives, neighbours in structure and some others; about 6.1% of the full set was active somewhere.

SMILES	Measles CPE	hDAT+cocaine	Yeast lifespan up	BB579 growth dn	RAM inhibit	WT yeast gro inh
COc1cc(NC(=O)c2ccc(Cl)cc2)c(OC)cc1NC(=O)CN1CCCCC1	nt	nt	nt	nt	0	14
Cc1cc(NC(=O)c2cccs2)n(-c2nc3ccccc3[nH]2)n1	nt	nt	nt	nt	5	-3
C=CCn1c(SCC(=O)c2ccc(OC)cc2)nnc1-c1cc2cccc(OC)c2o1	18	0.52	-9	-35	11*	4
Fc1ccc(CO/N=C/C2=C(Cl)c3ccccc3CC2)cc1	9	1.7	-11	-27	2	58*
S=C(Nc1ccccc1Oc1ccccc1)Nc1cccc(Cl)c1Cl	6	nt	1	27	7	65*
O=C(Nc1ccc(F)cc1F)c1sccc1SCc1cccc(C(F)(F)F)c1	9	nt	-4	-28	2	nt
CC(C)n1c(=O)c2c(O)cc(=O)oc2c2ccccc21	12	-1.2	63*	-8	2	5
S=C1NCCc2ccccc2C1c1ccccc1Cl (stereo unspecified)	3	0.51	nt	2	4	62*
O=C(CN1CCCCCC1)Nc1ccc(F)c(F)c1	7	0.59	nt	-32	1	-14
CCCCCn1c(N2CCN(Cc3ccccc3)CC2)nc2c1c(=O)[nH]c(=O)n2C	17	3*	-3	-21	3	10
COc1cccc(-c2cc(C(=O)N3CC4(C)CC3CC(C)(C)C4)no2)c1 (stereo unspecified)	7	1.4	1	-72	10*	-1
Cn1cc([N+](=O)[O-])c(C(=O)NNC(=O)c2ccc([N+](=O)[O-])cc2Cl)n1	nt	nt	nt	nt	0	-24
O=c1cc(-c2ccccc2)c2ccccc2[nH]1	76*	-1	-9	9	2	44
CC(=O)c1ccc(N/N=C(/C(N)=O)C2=NC(C)(C)Cc3ccccc32)cc1	3	nt	-6	-11	-1	2
O=C(Cc1ccc([N+](=O)[O-])cc1)N1CCCc2ccccc21	nt	nt	nt	nt	2	18
O=c1[nH]c2ccc(Cl)cc2c(-c2ccccc2)c1N1CCOCC1	22	0.27	-4	-30	3	11
Cc1nc(N2CCN(Cc3ccc4c(c3)OCO4)CC2)c2cc(-c3ccccc3)sc2n1	nt	nt	nt	nt	3	70*
CCc1ccc(NC(=O)N(Cc2cccnc2)Cc2ccco2)cc1	13	0.64	-3	-15	0	-7
Nc1c(-c2ccccc2)nc(Cl)nc1-c1ccccc1	9	0.11	-5	-16	2	-3
O=C1c2ccncc2C(=O)N1c1cccc(Cl)c1	nt	nt	nt	nt	-1	10
O=C1CC(NCCC2=CCCCC2)C(=O)N1c1cccc(Cl)c1Cl (stereo unspecified)	12	3.5*	-18	-35	3	-5
Cn1cccc1/C=C1\SC(=S)N(NC(=O)c2ccccc2)C1=O	27*	nt	-3	5	8	10
O=C(CCc1ccccc1)Nc1cc(Cl)ccc1O	36*	0.056	-16	-64	0	20
O=S(=O)(Nc1nc(-c2sccc2Cl)cs1)c1cc(Cl)ccc1Cl	8	-0.042	46*	-24	3	-20
Cc1ccccc1NC(=O)CSCc1nc(N)nc(Nc2ccccc2C)n1	2	nt	6	-12	0	2
SMILES	Measles CPE	hDAT+cocaine	Yeast lifespan up	BB579 growth dn	RAM inhibit	WT yeast gro inh
Cc1cc(C)c2c(-n3cccc3)c(C(=O)NNS(=O)(=O)c3ccc(Cl)cc3)sc2n1	7	2.6	55	-45	5	2
CCn1c(O)c(C2=c3ccccc3=NC2=O)c2cc(Br)ccc21	nt	nt	nt	nt	4	72*
Fc1ccc2nc3[nH]c4ccccc4c3nc2c1	3	-0.015	-29	63*	8.9*	-1
O=S(=O)(Nc1nc2cc3c(cc2nc1Cl)OCCO3)c1ccccc1	nt	nt	nt	nt	0	-11
O=C(CSc1nc2ccccc2c(=O)[nH]1)N1CCN(S(=O)(=O)c2ccccc2)CC1	8	-0.7	-23	-32	2	16
CCC(/C=C1\Sc2ccc(OC)cc2N1CC)=C\c1sc2ccc(OC)cc2[n+]1CCCS(=O)(=O)[O-]	nt	nt	nt	nt	1	75*
Cc1ccc(CNC(=O)c2ccc(Cn3nc(C)c(Cl)c3C)o2)cc1	27	2	-12	99*	-1	100*
O=C(NCCc1ccccc1)C1CCCN1C(=O)Nc1ccc(F)cc1 (stereo unspecified)	29*	-0.42	-5	-27	0	20
O=C1c2cccc3cccc(c23)C(=O)N1c1ccncc1	23*	-0.45	nt	26	1	9
CN(C)CCCN(C(=O)CCc1ccccc1)c1nc2ccc(F)cc2s1	3	nt	2	-8	0	89*
O=C(Nc1nccs1)c1cc(-c2ccco2)nc2ccccc12	3	nt	-1	-28	2	7
S=c1[nH]nc(-c2ccco2)n1/N=C/c1ccccn1	nt	nt	nt	nt	2	4
Cc1nn(CCO)c(N)c1C1(O)C(=O)Nc2c(Cl)cc(Cl)cc21 (stereo unspecified)	nt	nt	nt	nt	2	-7
CCc1ccc2c(c1)C(c1ccc(N3CCOCC3)cc1)=NNC(c1ccncc1)=N2	nt	nt	nt	nt	0	68*
c1ccc(OCc2nn3c(-c4ccccn4)nnc3s2)cc1	9	-9.4*	-9	-17	3	0
COC(=O)c1cc(NC(=O)N2c3ccccc3Sc3ccccc32)cc(C(=O)OC)c1	8	0.018	-5	-65	9.8*	32
Cc1ccc(C(=O)N2CCN(c3cc(=O)[nH]nc3-c3ccccc3)CC2)cc1	38*	1.3	-16	-27	-1	4
O=C(N/N=C/c1ccc(F)cc1)c1c(O)c2ccccc2[nH]c1=O	0	nt	57*	-8	0	-1
Cc1[nH][nH]c(=O)c1C(c1c(C)[nH][nH]c1=O)c1cn(Cc2ccc(F)cc2)c2ccccc12	22	nt	0	-35	0	14
